# In ChEMBL document CHEMBL3351274, “Sensitization of tumor necrosis factor-related apoptosis-inducing ligand (TRAIL)-resistant primary prostate cancer cells by isoegomaketone from Perilla frutescens” (J Nat Prod, 2014):
# Calls of active or inactive are those of the source. The calls are words filed in the database; no cut-off is given here.
# Experiments:
# Homo sapiens [1] = species on record: Homo sapiens; experiment: Induction of apoptosis in human RC-58T/h/SA#4 cells assessed as DR5 expression after 24 hrs by immunoblotting analysis relative to untreated control; type: functional, cell-based
# [2] = Induction of apoptosis in human RC-58T/h/SA#4 cells assessed as DR4 expression at 2.5 uM after 24 hrs by immunoblotting analysis relative to untreated control; type: functional
# [3] = Induction of apoptosis in human RC-58T/h/SA#4 cells assessed as DR5 expression at 5 uM after 24 hrs by immunoblotting analysis relative to untreated control; type: functional
# [4] = Induction of apoptosis in human RC-58T/h/SA#4 cells assessed as DR5 expression at 20 uM after 24 hrs by immunoblotting analysis relative to untreated control; type: functional
# [5] = Induction of apoptosis in human RC-58T/h/SA#4 cells assessed as DR4 expression at 20 uM after 3 hrs by immunoblotting analysis relative to untreated control; type: functional
# [6] = Induction of apoptosis in human RC-58T/h/SA#4 cells assessed as DR4 expression at 20 uM after 6 hrs by immunoblotting analysis relative to untreated control; type: functional
# [7] = Induction of apoptosis in human RC-58T/h/SA#4 cells assessed as DR5 expression at 20 uM after 3 hrs by immunoblotting analysis relative to untreated control; type: functional
# [8] = Induction of apoptosis in human RC-58T/h/SA#4 cells assessed as DR5 expression at 20 uM after 6 hrs by immunoblotting analysis relative to untreated control; type: functional
# [9] = Sensitization of TRAIL-induced apoptosis in human RC-58T/h/SA#4 cells assessed as accumulation at Sub-G1 phase at 20 uM after 24 hrs by annexin-V/propidium iodide staining-based flow cytometry in presence of Dr5 Fc chimera (reference value: 4.8%); type: functional
# [10] = Sensitization of TRAIL-induced apoptosis in human RC-58T/h/SA#4 cells assessed as PARP cleavage at 20 uM after 24 hrs by immunoblotting analysis relative to untreated control; type: functional
# Summary of the method: (§1)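 Cells seeded at 5 × 10^4 cells/mL and cultured 24 h, then given 20 μM compound and/or 100 ng/mL TRAIL for 24 h. Whole-cell lysate made in Tris/NaCl/EDTA/NaF/pyrophosphate/PMSF/aprotinin buffer, 30 min on ice, protein measured by BCA. 12% SDS-PAGE at 10 μg/lane, nitrocellulose blot, primary antibodies (caspase-3, -8, -9, Bax, Bcl-2, PARP) overnight at 4 °C, HRP secondary, ECL.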
# [11] = Induction of apoptosis in human RC-58T/h/SA#4 cells assessed as p53 expression at 5 uM after 24 hrs by immunoblotting analysis relative to untreated control; type: functional
# Summary of the method: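 RC-58T/h/SA#4 cells (DMEM, 10% FBS, 37 °C, 5% CO2) exposed to the compound over a concentration range or time course. Lysates run on 12% SDS-PAGE at 10 μg protein/lane, transferred to nitrocellulose and blocked with BSA. Blots probed overnight at 4 °C with anti-p53, then HRP secondary antibody, ECL detection; β-actin as loading control.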
# [12] = Induction of apoptosis in human RC-58T/h/SA#4 cells assessed as CHOP expression at 2.5 uM after 24 hrs by immunoblotting analysis relative to untreated control; type: functional
# Summary of the method: (§2)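 RC-58T/h/SA#4 cells seeded at 5 × 10^4 cells/mL and cultured 24 h, then given compound across a concentration series or at fixed dose over a time course. Lysates were quantified by BCA. 10 μg protein/lane run on 12% SDS-PAGE and transferred to nitrocellulose. Blots probed for p53, CHOP and β-actin with HRP secondary and ECL.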
# [13] = Induction of apoptosis in human RC-58T/h/SA#4 cells assessed as CHOP expression at 10 uM after 24 hrs by immunoblotting analysis relative to untreated control; type: functional; summary of the method: as §2
# [14] = Induction of apoptosis in human RC-58T/h/SA#4 cells assessed as CHOP expression at 40 uM after 24 hrs by immunoblotting analysis relative to untreated control; type: functional; summary of the method: as §2
# [15] = Induction of apoptosis in human RC-58T/h/SA#4 cells assessed as p53 expression at 20 uM after 6 hrs by immunoblotting analysis relative to untreated control; type: functional; summary of the method: as §2
# [16] = Induction of apoptosis in human RC-58T/h/SA#4 cells assessed as p53 expression at 20 uM after 12 hrs by immunoblotting analysis relative to untreated control; type: functional; summary of the method: as §2
# [17] = Induction of apoptosis in human RC-58T/h/SA#4 cells assessed as CHOP expression at 20 uM after 6 hrs by immunoblotting analysis relative to untreated control; type: functional; summary of the method: as §2
# [18] = Induction of apoptosis in human RC-58T/h/SA#4 cells assessed as CHOP expression at 20 uM after 18 hrs by immunoblotting analysis relative to untreated control; type: functional; summary of the method: as §2
# [19] = Induction of ROS generation in human RC-58T/h/SA#4 cells at 20 uM after 30 mins by flow cytometry (reference value: 1.9%); type: functional
# Homo sapiens [20] = species on record: Homo sapiens; experiment: Sensitization of TRAIL-induced cytotoxicity against human RC-58T/h/SA#4 cells assessed as cell viability at 5 to 20 uM after 24 hrs by SRB assay; type: functional, cell-based
# Summary of the method: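 Cells seeded at 5 × 10^4 cells/mL, grown in DMEM with 10% FBS, and given the compound with or without 100 ng/mL TRAIL for 24 h at 37 °C, 5% CO2. RWPE-1 tested at 20 μM. Cells fixed in 12% TCA for 1 h at 4 °C, stained 1 h with 0.4% SRB, washed in 1% acetic acid, dye dissolved in 10 mM Tris and absorbance read. Three experiments, means ± SD.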
# Homo sapiens [21] = species on record: Homo sapiens; experiment: Sensitization of TRAIL-induced apoptosis in human RC-58T/h/SA#4 cells assessed as condensation of chromatin at 20 uM after 24 hrs by Hoechst 33258 staining-based fluorescence microscopy; type: functional, cell-based
# Summary of the method: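 Cells seeded at 1 × 10^6/well and given 20 μM compound and/or 100 ng/mL TRAIL for 24 h. Cells fixed in 1% glutaraldehyde and stained with 5 μg/mL Hoechst 33258 for 10 min at room temperature. Nuclear fragmentation and chromatin condensation scored by fluorescence microscopy at ×400.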
# Homo sapiens [22] = species on record: Homo sapiens; experiment: Induction of apoptosis in human RC-58T/h/SA#4 cells at 20 uM after 24 hrs by annexin-V/propidium iodide staining-based flow cytometry relative to control; type: functional, cell-based
# Summary of the method: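 RC-58T/h/SA#4 cells seeded at 1 × 10^5 cells/mL in 6-well plates and given 20 μM compound and/or 100 ng/mL TRAIL for 24 h. Cells washed in ice-cold PBS, labelled with annexin V Alexa Fluor 488 for 30 min at 4 °C in the dark, then with PI. Annexin V-positive fraction counted by flow cytometry; three independent experiments, means ± SD, Student's t-test.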
# [23] = Sensitization of TRAIL-induced apoptosis in human RC-58T/h/SA#4 cells assessed as accumulation at Sub-G1 phase at 20 uM after 24 hrs by annexin-V/propidium iodide staining-based flow cytometry (reference value: 4.8%); type: functional
# [24] = Sensitization of TRAIL-induced apoptosis in human RC-58T/h/SA#4 cells assessed as procaspase-8 activation at 20 uM after 24 hrs by immunoblotting analysis relative to untreated control; type: functional; summary of the method: as §1
smiles,measurement,setting,value
CC(C)/C=C/C(=O)c1ccoc1,Activity,Homo sapiens [1],Dose-dependent effect
same,Ratio,[2],1.1
same,Ratio,[3],1.1
same,Ratio,[4],1.2
same,Ratio,[5],1.2
same,Ratio,[6],1.1
same,Ratio,[7],1.2
same,Ratio,[8],1.3
same,Activity,[9],14.3%
same,Ratio,[10],0.7
same,Ratio,[11],1.2
same,Ratio,[12],1.3
same,Ratio,[13],1.4
same,Ratio,[14],2
same,Ratio,[15],1.1
same,Ratio,[16],1.8
same,Ratio,[17],1
same,Ratio,[18],2
same,Activity,[19],2.9%
same,Activity,Homo sapiens [20],Active
same,Activity,Homo sapiens [21],Active
same,Activity,Homo sapiens [22],Active
same,Activity,[23],18%
same,Ratio,[24],0.3
